Assay type in all cases: functional
The subject of test [1] is Mus musculus. The test is described as follows: L-1210 mouse leukemia life prolongation activity was measured as T/C (mean survival time of treated animals divided by the mean survival time of the controls times 100) at dose 80 mg/kg. Put shortly: (§1)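 In vivo L-1210 leukemia in mice, run by NCI contractors by standard procedures. Two intraperitoneal doses given, on day 1 and day 5 of the study. Readout is mean survival time of treated animals over that of controls, ×100 (T/C).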

In test [2] the test system is Mus musculus. The test is described as follows: L-1210 mouse leukemia life prolongation activity was measured as T/C (mean survival time of treated animals divided by the mean survival time of the controls times 100) at dose 10 mg/kg. Put shortly:
as §1

The test system of test [3] is Mus musculus. Kind of test: L-1210 mouse leukemia life prolongation activity was measured as T/C (mean survival time of treated animals divided by the mean survival time of the controls times 100) at dose 20 mg/kg. The method, boiled down:
as §1

Test [4] concerns Mus musculus. Kind of test: L-1210 mouse leukemia life prolongation activity was measured as T/C (mean survival time of treated animals divided by the mean survival time of the controls times 100) at dose 40 mg/kg. The method, boiled down:
as §1

Test [5] concerns Mus musculus. The test is described as follows: L-1210 mouse leukemia life prolongation activity was measured as T/C(mean survival time of treated animals divided by the mean survival time of the controls times 100) at dose 2.5 mg/kg. Put shortly:
as §1

Test [6] relates to Mus musculus. Kind of test: L-1210 mouse leukemia life prolongation activity was measured as T/C (mean survival time of treated animals divided by the mean survival time of the controls times 100) at dose 1.25 mg/kg. Put shortly:
as §1

Test [7] concerns Mus musculus. The test is described as follows: L-1210 mouse leukemia life prolongation activity was measured as T/C (mean survival time of treated animals divided by the mean survival time of the controls times 100) at dose 5 mg/kg. Put shortly: as §1
The test system of test [8] is Mus musculus. The test is described as follows: L-1210 mouse leukemia life prolongation activity was measured as T/C (mean survival time of treated animals divided by the mean survival time of the controls times 100) at dose 2.5 mg/kg. Put shortly:
as §1

Among the data in ChEMBL document CHEMBL1123574, “Plant antitumor agents. 28. Resolution of a key tricyclic synthon, 5'(RS)-1,5-dioxo-5'-ethyl-5'-hydroxy-2'H,5'H,6'H-6'-oxopyrano[3' ,4'- f]delta 6,8-tetrahydro-indolizine: total synthesis and antitumor activity of 20(S)- and 20(R)-camptothecin” (1987) are T/C values, retold here.

SMILES strings stand for the structures.

For `CC[C@@](O)(C(=O)[O-])c1cc2n(c(=O)c1CO)Cc1cc3ccccc3nc1-2.[Na+]`, the T/C in the test with Mus musculus [1] is 215; in the test on Mus musculus [2], 126; in the test with Mus musculus [3], 167; with Mus musculus [4], 181.

Regarding `CC[C@@]1(O)C(=O)OCc2c1cc1n(c2=O)Cc2cc3ccccc3nc2-1` [CAMPTOTHECIN], the T/C in the test on Mus musculus [5] is listed as 147; with Mus musculus [6] it was 129; in the test on Mus musculus [2], 250; with Mus musculus [7], 185.

Consider `CC[C@]1(O)C(=O)OCc2c1cc1n(c2=O)Cc2cc3ccccc3nc2-1`, for which the T/C came out at 118 with Mus musculus [2], 114 in the test on Mus musculus [8], 132 with Mus musculus [3] and 114 in the test on Mus musculus [7].
